Experimental findings from ChEMBL document CHEMBL4138127, “Synthesis and evaluation of new pyridyl/pyrazinyl thiourea derivatives: Neuroprotection against amyloid-β-induced toxicity” (Eur J Med Chem, 2017) are described below.

Molecules are shown by their SMILES.

Series [1] is filed under the species Mus musculus. Nature of the series: Inhibition of amyloid beta (1 to 42)-induced mPTP opening in mouse HT22 cells assessed as reduction in mitochondrial membrane potential loss by measuring green to red fluorescence ratio at 5 uM preincubated for 10 mins followed by amyloid beta (1 to 42) addition measured every 1 hr for 3 hrs by JC1 staining based fluorescence assay relative to control. In kind it is cell-based. A digest of the protocol: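 HT-22 cells were seeded at 30,000 per well the day before and loaded with JC-1 (7.5 µM final) in phenol red-free Opti-MEM for 1 h 15 min at 37 °C, then PBS-washed. Compound solution (5 µM in Opti-MEM) was added for 10 min at 37 °C, followed by Aβ1-42 solution (5 µM). Red (ex/em 530/580) and green (485/530) fluorescence were read hourly for 3 h. Green/red ratio change was normalized to vehicle control as 100%.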

A further series concerns ATP synthase. Put plainly: Inhibition of ATP synthase in mouse HT22 cells assessed as ATP production at 5 uM after 7 hrs by luciferase based assay relative to control. In kind it is cell-based. Details: scale not given: the % may be the effect or the level left. Particulars: read-out: Activity. Summed up: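 HT-22 cells were seeded at 10,000 per well one day before, then given 5 µM compound for 7 h at 37 °C. After PBS washes, cells were lysed in 1% Triton X-100 in TBST. Protein was measured by BCA, and equal lysate amounts were assayed for ATP with a luciferase-based kit. Vehicle control was subtracted and percent inhibition was calculated relative to vehicle control ATP.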

The nature of series [2]: Cytotoxicity against mouse HT22 cells assessed as cell viability at 5 uM after 24 hrs by MTT assay relative to control. In kind it is cell-based, HT-22. As to conditions: read-out: Activity. A digest of the protocol:
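HT-22 mouse hippocampal cells were grown in DMEM with 10% FBS and penicillin/streptomycin at 37 °C under 5% CO2, seeded at 5000 per well and exposed to 5 µM compound for 24 h at 37 °C. MTT was added for 2 h, then formazan was dissolved in 10% Triton X-100/isopropanol/0.1 M HCl for 1 h at room temperature. A570 was read and vehicle control OD subtracted to give viability.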

The species named for series [3] is Mus musculus. Put plainly: Inhibition of mPTP opening in mouse HT22 cells assessed as protection against amyloid beta (1 to 42)-induced toxicity by measuring cell viability at 5 uM preincubated for 10 mins followed by amyloid beta (1 to 42) addition measured after 24 hrs by MTT assay (reference value: 50 to 70%). It counts as cell-based. Summed up:
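HT-22 cells were seeded at 5000 per well the day before. Compound was added as a 10 µM solution for 10 min at 37 °C, then an equal volume of 10 µM Aβ1-42 was added, and cells were incubated 24 h at 37 °C. The table footnote states 5 µM of each. Viability was read by MTT (2 h, acidic Triton/isopropanol solubilization, A570). Protection was scaled to vehicle + Aβ as 0% and vehicle alone as 100%.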

With `CC(C)(C)NC(=S)Nc1ncccc1OCc1ccccc1`, the Ratio in the series filed under Mus musculus [1] was 91%.
Consider `Cc1ccc(NC(=S)Nc2nccnc2OCc2cccc(F)c2)cc1`, for which the Ratio in the series listed under Mus musculus [1] came to 4.6%. Further, in the series with ATP synthase, the activity at 7 h, 5 µM amounted to 102%. Further, in series [2], the viability at 24 h, 5 µM amounted to 96.4%. In addition, in the series filed under Mus musculus [3], the Activity is 69.3%.
As to `NC(=O)CN1CCCC1=O` [PIRACETAM], the activity at 7 h, 5 µM with ATP synthase turned out to be 88%. Besides, the Activity in the series listed under Mus musculus [3] worked out at 29%.
Turning to `Cc1ccc(NC(=S)Nc2ncccc2OCc2ccccc2Cl)cc1`, the Ratio in the series listed under Mus musculus [1] turned out to be 13%. Besides, the activity at 7 h, 5 µM in the series with ATP synthase amounted to 102%. Also, in series [2], the viability at 24 h, 5 µM came to 93.5%. Moreover, in the series filed under Mus musculus [3], the Activity was 6.6%.
Take `CC(C)NC(=S)Nc1ncccc1OCc1ccccc1`: the Ratio in the series listed under Mus musculus [1] is 45.2%.
Take `Fc1cccc(COc2cccnc2NC(=S)Nc2cccc3ccccc23)c1`: the Ratio in the series listed under Mus musculus [1] was 16.7%. Besides, the activity at 7 h, 5 µM in the series with ATP synthase came to 100%. In addition, the viability at 24 h, 5 µM in series [2] amounted to 102%. Also, in the series listed under Mus musculus [3], the Activity was found to be 48.2%.
Taken in the same sequence, the figures for `S=C(Nc1ncccc1OCc1cccc(Cl)c1)Nc1cccc2ccccc12` were 26%, 107%, 123% and 18.6%.
Taken in the same sequence, the figures for `CC(C)(C)NC(=S)Nc1nccnc1OCc1cccc(F)c1` were 28.1%, 99.7%, 101% and 13.2%.
Taken in the same sequence, the figures for `S=C(Nc1cccc(Cl)c1)Nc1ncccc1OCc1ccccc1Cl` were 14.2%, 103%, 116% and 22.7%.
`CC(C)NC(=S)Nc1ncccc1OCc1ccccc1Cl`: the Ratio in the series listed under Mus musculus [1] stood at 31.7%. Besides, the activity at 7 h, 5 µM with ATP synthase turned out to be 93.7%. Also, the viability at 24 h, 5 µM in series [2] turned out to be 99.3%. The Activity in the series filed under Mus musculus [3] is -6.7%.
Turning to `CCNC(=S)Nc1ncccc1OCc1ccccc1`, in the series filed under Mus musculus [1], the Ratio came out at 66.8%.
Consider `S=C(NCc1ccccc1)Nc1nccnc1OCc1ccccc1Cl`, for which the Ratio in the series filed under Mus musculus [1] was 5.3%. The activity at 7 h, 5 µM in the series on ATP synthase was 85.1%. In series [2], the viability at 24 h, 5 µM was 105%. For the same molecule, the Activity in the series listed under Mus musculus [3] amounted to 3.8%.
As for `CC(C)NC(=S)Nc1nccnc1OCc1ccccc1Cl`, the Ratio in the series listed under Mus musculus [1] is 56.3%.
For `S=C(Nc1cccc(Cl)c1)Nc1ncccc1OCc1ccccc1`, the Ratio in the series filed under Mus musculus [1] is 25.3%. Moreover, in the series on ATP synthase, the activity at 7 h, 5 µM came out at 68%.
Turning to `S=C(Nc1cccc(Cl)c1)Nc1ncccc1OCc1cccc(Cl)c1`, in the series listed under Mus musculus [1], the Ratio is 38%. In addition, the activity at 7 h, 5 µM with ATP synthase was 104%. Further, in series [2], the viability at 24 h, 5 µM was 98.3%. In addition, the Activity in the series listed under Mus musculus [3] came to 51.8%.
For the molecule `CC(C)NC(=S)Nc1ncccc1OCc1cccc(F)c1`, the Ratio in the series listed under Mus musculus [1] is 86%.
Consider `S=C(Nc1cccc(Cl)c1)Nc1nccnc1OCc1ccccc1Cl`, for which the Ratio in the series listed under Mus musculus [1] is 30.8%. Also, in the series with ATP synthase, the activity at 7 h, 5 µM came out at 98%. Further, the viability at 24 h, 5 µM in series [2] was 114%. The Activity in the series listed under Mus musculus [3] came to 29.6%.
Regarding `CC(C)(C)NC(=S)Nc1ncccc1OCc1cccc(Cl)c1`, the Ratio in the series filed under Mus musculus [1] worked out at 112%.
Regarding `S=C(Nc1ncccc1OCc1ccccc1)Nc1cccc2ccccc12`, the Ratio in the series listed under Mus musculus [1] amounted to 17.1%. In addition, in the series with ATP synthase, the activity at 7 h, 5 µM turned out to be 65%.
`CCNC(=S)Nc1ncccc1OCc1cccc(F)c1`: the Ratio in the series filed under Mus musculus [1] is 88.7%.
In the case of `S=C(Nc1ncccc1OCc1ccccc1Cl)Nc1cccc2ccccc12`, in the series listed under Mus musculus [1], the Ratio is 17.5%. The activity at 7 h, 5 µM in the series on ATP synthase was 100%. Moreover, the viability at 24 h, 5 µM in series [2] was 89.3%. Moreover, the Activity in the series filed under Mus musculus [3] stood at 9.5%.
On to `S=C(NCc1ccccc1)Nc1ncccc1OCc1ccccc1`, for which, in the series filed under Mus musculus [1], the Ratio was 75.3%.
For `Cc1ccc(NC(=S)Nc2ncccc2OCc2cccc(Cl)c2)cc1`, in the series listed under Mus musculus [1], the Ratio came to 26%. For the same molecule, in the series on ATP synthase, the activity at 7 h, 5 µM turned out to be 94.5%. Further, the viability at 24 h, 5 µM in series [2] stood at 96.2%. For the same molecule, the Activity in the series filed under Mus musculus [3] is 22.8%.
`Cc1ccc(NC(=S)Nc2ncccc2OCc2ccccc2)cc1`: the Ratio in the series filed under Mus musculus [1] worked out at 23.3%. The activity at 7 h, 5 µM with ATP synthase amounted to 66%.
Turning to `CC(C)(C)NC(=S)Nc1ncccc1OCc1cccc(F)c1`, in the series listed under Mus musculus [1], the Ratio came out at 123%.
Regarding `CC(C)NC(=S)Nc1nccnc1OCc1cccc(F)c1`, the Ratio in the series listed under Mus musculus [1] worked out at 43.1%.
With `CCNC(=S)Nc1ncccc1OCc1ccccc1Cl`, the Ratio in the series filed under Mus musculus [1] was 94.1%.
